# Assay outcomes: PubChem BioAssay, several laboratories
# Most compounds without a hit are left out; they make up all but 2.1% or so of the library.
# RanGTP-Impb inh: inhibitors of RanGTP-importin-beta interaction, primary screen, biochemical, FRET, CFP-Ran, YFP-importin-beta, homogeneous. cell-free CFP-Ran/YFP-importin-beta FRET ratio. inhibition, % (test concentration not listed). hit rate 1.1% among 300,000. AID 2216;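 active = more than half of the replicate wells show a fall in the fluorescence ratio signal beyond about 16%, limit read from the data, passing the limit was not always enough; inconclusive = exactly half of the replicate wells pass the set limit; inactive = fewer than half of replicates pass the limit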;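 also: 0% = DMSO wells and 100% = Ran loaded with GDP instead of GTP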
# Runt-SMMHC FRET: Runt domain-CBFb-SMMHC interaction inhibition. hit rate 0.74% among 220,000. inhibition, % at 20 µM. Cerulean-Runt/Venus-CBFb-SMMHC FRET ratio 530/480, 1 h. AID 1434. Q01196+Q13951;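 active = mean inhibition across duplicate retests at 20 µM reaching about 50%, limit read from the data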;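 also: 0% = DMSO wells and 100% = wells with excess untagged CBFb-SMMHC; inhibitors lower the FRET ratio by blocking Runt binding to CBFb-SMMHC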
# Hck-Nef inh: blocks Nef-activated human Hck kinase | P08631 | Recombinant Hck-YEEI plus Nef, Z-Lyte FRET kinase assay | inhibition, % at 20 µM | hit rate 0.68% among 220,000;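 active = Hck-Nef kinase inhibition above about 50%, limit read from the data; inactive = inhibition below that limit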;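 also: 0% = DMSO with Hck plus Nef and 100% = Hck alone without Nef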
# Target sequence (P08631 whole entry, looked up): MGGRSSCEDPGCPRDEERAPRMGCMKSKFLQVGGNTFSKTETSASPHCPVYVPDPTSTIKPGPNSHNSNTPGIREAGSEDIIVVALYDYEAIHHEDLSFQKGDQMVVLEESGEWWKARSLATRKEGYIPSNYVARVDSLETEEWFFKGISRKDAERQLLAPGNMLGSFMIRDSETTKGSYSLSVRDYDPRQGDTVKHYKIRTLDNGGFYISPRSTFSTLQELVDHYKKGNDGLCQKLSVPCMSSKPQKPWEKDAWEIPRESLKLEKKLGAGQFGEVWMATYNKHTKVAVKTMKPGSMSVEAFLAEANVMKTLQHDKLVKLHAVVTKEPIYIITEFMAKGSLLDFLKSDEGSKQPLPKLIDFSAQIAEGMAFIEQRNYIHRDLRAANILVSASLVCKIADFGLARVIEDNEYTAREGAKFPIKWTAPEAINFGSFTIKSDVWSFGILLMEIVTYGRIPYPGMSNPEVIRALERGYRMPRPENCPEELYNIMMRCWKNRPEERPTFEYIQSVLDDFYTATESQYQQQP
# L929 necroptosis: L929 zVAD cell death inhibition. L929 zVAD necroptosis rescue, ATP luminescence, 24 h; with zVAD 60 µM. viability rescue, % at 10 µM. hit rate 0.38% among 220,000. AID 1377;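 active = activation, scaled between plate controls, above about 75%, limit read from the data; inactive = activation under that limit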;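 also: 0% = zVAD with DMSO and 100% = DMSO alone without zVAD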
# Runt-CBFb FRET: blocks binding of human RUNX1 Runt domain to CBFb. Cerulean-Runt/Venus-CBFb FRET ratio 530/480, 1 h. hit rate 0.46% among 220,000. inhibition, % at 20 µM. Q01196+Q13951. AID 1496;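 active = inhibition over about 50% at 20 µM in the single-dose screen, limit read from the data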;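 also: 0% = DMSO wells and 100% = excess unlabeled CBFb competitor control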
#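 Buffer or medium: Tris pH 7.5 buffer with BSA. Assay system: Cerulean-labeled Runt domain protein. Amount: each fluorescent fusion protein 100 nM. Read-out basis: loss of energy transfer signal. Incubation: 1 h compound exposure, room temperature. Probe or stimulus: Venus-CBFb binding partner, 100 nM. Detection: FRET, excitation 422 nm, emission at 530 and 480 nm.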
# TNF death inh: TNF-alpha cell death inhibition in Jurkat FADD-/- cells; activation (protection from cell death), % at 10 µM; Jurkat FADD-/- TNF necroptosis rescue, ATP luminescence, 24 h; 0 = TNF only, 100 = no-TNF cells; hit rate 0.068% among 220,000;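 active = activation, meaning protection from cell death, of at least 50% relative to plate controls; inactive = activation below 50%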;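 also: necroptosis triggered by 40 ng/mL TNF-alpha added together with compound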
# Hck Nef conf: Hck-Nef kinase inhibition, confirmation. shares compounds with Hck-Nef inh. Recombinant Hck-YEEI:Nef, Z-Lyte FRET kinase assay. AID 463188. hit rate 28% among 1,300. calls only at 10 µM;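 active = average inhibition of at least 50%, with Z-scores no higher than 3 in both the phospho-tyrosine peptide and fluorescence counterscreens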
# An asterisk follows results filed as active; i = inactive; u = inconclusive; x = not tested or not shown; + = active, no number.
SMILES,RanGTP-Impb inh,Runt-SMMHC FRET,Hck-Nef inh,L929 necroptosis,Runt-CBFb FRET,TNF death inh,Hck Nef conf
Cc1nn(C(=O)c2ccco2)c(C)c1Sc1ccc(Br)cc1,0,-2,1,0,-1,-2,x
Cc1cccc(-c2noc(CCCC(=O)NC3CCCC3)n2)c1,1,x,x,x,x,x,x
N#C/C(=C\c1coc2ccc(O)cc2c1=O)C(=O)Nc1nc2ccccc2s1,-83,-266,64*,-1,-167,-5,i
CSc1nc(N(C)CCO)c2sc3nc(-c4ccco4)c4c(c3c2n1)CCC4,-2,-80,89*,0,-11,-6,i
COc1cc(NC(=S)NC(C)(C)C)c(OC)cc1Cl,11,-4,-16,1,5,0,x
CCOC(=O)CN1NC2(CCC(C)CC2)NC1=S (stereo unspecified),0,25,1,1,48,0,x
CCN1C(=O)c2cccc3c(S(=O)(=O)Nc4ccncc4)ccc1c23,8,13,2,3,-18,-2,x
COCC(=O)N1CCC(Oc2ccc(C(=O)NC3Cc4ccccc4C3)cc2)CC1,5,x,x,x,x,x,x
O=[N+]([O-])c1ccc(Sc2ccccc2)nc1,8,0,4,0,-1,42,x
Cc1coc(=N)n1CC(=O)c1ccc(Cl)cc1,x,-5,-11,-1,1,0,x
CC(O)C(C(=O)OCc1ccc([N+](=O)[O-])cc1)N1C(=O)c2ccccc2C1=O (stereo unspecified),x,1,71*,1,1,2,i
O=C(C1CCCCC1)N(Cc1nc2sc3c(c2c(=O)[nH]1)CCCC3)Cc1cccs1,4,1,3,0,-4,0,x
Cc1sc2ncnc(N3CCN(Cc4ccccc4)CC3)c2c1-c1ccc(F)cc1,6,x,x,x,x,x,x
O=C1NN(c2ccccc2)C(=O)/C1=C\c1coc2ccc(O)cc2c1=O,-3,-1,71*,-1,5,-7,+
c1ccc(CCNc2nc3ccccc3n3nnnc23)cc1,6,3,-2,1,4,-1,x
Cn1c(N)c(C(=O)CSc2ccc3c(c2)OCCO3)c(=O)n(C)c1=O,-4,0,2,0,-2,-5,x
O=C(Nc1ccc(S(=O)(=O)Nc2nccs2)cc1)c1cc(-c2ccccn2)nc2ccccc12,3,0,51*,19,1,-3,i
C=CCn1c(Cc2csc(N)n2)nnc1SCC(=O)OCC,5,1,4,-1,1,-1,x
Cc1ccc(S(=O)(=O)Nc2ccc(N(C)C)cc2)cc1,2,3,85*,2,11,1,i
Cc1cccc(-c2cc3nc(C)cc(NCCCN(C)C)n3n2)c1,2,4,1,0,1,-2,x
COc1ccc(/C=N/n2c(C)nc3c([nH]c4ccccc43)c2=O)cc1CN1CCCC(C)(C)C1,-3,0,56*,1,-7,2,i
COc1ccc2nc(C)cc(SCC(=O)Nc3c(C)cccc3C)c2c1,1,-6,78*,2,0,3,i
COCCNc1cc(C)c(C#N)c2nc3ccccc3n12,25*,44,70*,0,17,-2,x
COC(=O)c1c(NC(=O)COC(=O)c2ccc(NC(=O)CC#N)cc2)sc2c1CCCCC2,-4,-18,113*,0,-2,0,+
COc1ccccc1CN(Cc1nc2ccccc2c(=O)[nH]1)S(=O)(=O)c1ccc2ccccc2c1,7,-2,110*,0,0,-12,i
